Screening data: PubChem, several laboratories
Shown are actives, neighbours in structure and some others; about 1.9% of the full set was active somewhere.
Furin inh: blocks human furin protease activity | inhibition, % at 20 µM or 30 µM | 220,000 tested, 0.061% active | P09958 | purified furin, fluorogenic substrate cleavage | AID 463115; in the data active means inhibition above about 25%
Target sequence (P09958 108-714 limits assumed): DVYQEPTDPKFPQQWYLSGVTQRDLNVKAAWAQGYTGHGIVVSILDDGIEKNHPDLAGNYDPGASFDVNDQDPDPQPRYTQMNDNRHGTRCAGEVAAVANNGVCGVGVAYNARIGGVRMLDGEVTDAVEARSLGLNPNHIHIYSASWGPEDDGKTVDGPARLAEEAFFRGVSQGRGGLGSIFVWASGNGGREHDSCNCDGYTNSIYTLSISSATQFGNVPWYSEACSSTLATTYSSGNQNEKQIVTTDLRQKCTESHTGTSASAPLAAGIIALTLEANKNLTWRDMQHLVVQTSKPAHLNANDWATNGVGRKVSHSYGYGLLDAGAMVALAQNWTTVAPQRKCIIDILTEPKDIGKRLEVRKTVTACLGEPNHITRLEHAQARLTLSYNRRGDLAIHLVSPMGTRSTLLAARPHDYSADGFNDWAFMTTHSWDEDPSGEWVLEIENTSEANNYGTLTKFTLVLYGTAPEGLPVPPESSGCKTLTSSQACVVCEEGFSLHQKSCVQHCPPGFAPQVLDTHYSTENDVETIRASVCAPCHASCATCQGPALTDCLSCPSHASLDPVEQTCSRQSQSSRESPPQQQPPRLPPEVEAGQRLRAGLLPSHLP
HSV augment: increases HSV replication in cells; maximum fold increase; HSV replication augmentation in cells, fold increase; AID 1956; 220,000 tested, 0.005% active; in the data active means maximum fold increase above about 1.5; inconclusive means no clear call, values can overlap the other calls; tested in PC3 cells
bCat nuc transl: alters nuclear translocation of beta-catenin in HeLa cells | immunofluorescence imaging | nuclear translocation activity, % at 5 µM | 190,000 tested, 0.3% active | AID 1665;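 active means nuclear translocation activity above 50% at 5 µM, with a well cell count of 50 or more; inconclusive means wells under 50 cells across six images, flagged as toxic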;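 further: per-cell ratio of nuclear to cytoplasmic median beta-catenin stain intensity; plate controls were DMSO negative control for no effect and GSK-3 inhibitor IX positive control for full effect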
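Test system: human HeLa cell line; Doses: 5 µM primary, 0.02–20 µM confirmation; Incubation: 24 h compound exposure, 37°C; Detection: beta-catenin immunofluorescence imaging with DAPI; Read-out: beta-catenin nuclear/cytoplasmic ratio, % activation.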
Ins promoter up: MIN6 insulin promoter up-regulation | MIN6 insulin promoter-GFP reporter, high-content imaging; active compounds read high | z-score at 5 µM | 190,000 tested, 0.3% active | AID 1625;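 active means z-score above 3 at 5 µM with at least 500 cells counted in the well; inconclusive means wells under 500 cells, flagged as cytotoxic or low count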
MT stabilize HCS: microtubule stabilizers in HeLa cells | AID 2205 | HeLa tubulin immunostaining HCS, 24 h; share of cells brighter than vehicle mean+2SD | % tubulin-high responders, % at 10 µM | 200,000 tested, 0.83% active;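 active means plate Z-score above 3 for both tubulin-high and condensed-nucleus cell shares, with cell loss under 80%, at 10 µM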;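 further: anti alpha tubulin signal scored within the nucleus-defined area of each cell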
Autophagy HCS: autophagy modulation, high-content screen; MEF GFP-LC3 puncta imaging; test concentration mostly 10 µM; calls only at 10 µM (by protocol); 190,000 tested, 0.98% active; AID 463193;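 active means percentage of spot-positive cells more than 3 SD above its plate mean, without a fluorescence outlier flag or 80% toxicity; inconclusive means no clear call, values can overlap the other calls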;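 further: spot-positive cell cutoff set from DMSO-treated cells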
An asterisk follows results filed as active; i = inactive; ? = inconclusive; . = not tested or not shown; + = active, no number.

SMILES | Furin inh | HSV augment | bCat nuc transl | Ins promoter up | MT stabilize HCS | Autophagy HCS
CC1(C)CC(N2CCN(CCO)CC2)=CC(=S)N1 | -6 | i | -3 | 0.29 | . | .
Cc1ccc(S(=O)(=O)N2CCN(C(=O)CCC(=O)NCCc3ccc(F)cc3)CC2)cc1 | -16 | i | -5 | . | 3 | i
Nn1c(SCc2ccccc2F)nnc1-c1ccccn1 | -19 | i | -1 | 0.62 | . | .
Nc1ccccc1NC1CCCCC1 | -19 | i | 0 | 0.15 | 4 | i
Cc1ccc2nc(NC(=O)C3CCCN(S(=O)(=O)c4cccc5nonc45)C3)sc2c1 (centres undefined) | -21 | i | 1 | 0.77 | . | .
CCc1ccc(NC(=O)COc2ccc(Br)cn2)cc1 | -23 | i | -3 | 0.36 | 4 | i
CCOC(=O)C1CCCN(CCC(=O)Nc2cccc(C)c2)C1 (centres undefined) | -23 | i | 1 | 0.41 | 2 | +
Cc1cc(NC(=O)c2ccccc2)c(Cl)cc1N | -24 | i | -1 | 0.13 | . | .
CCCNC(=O)Nc1nnc(C2CC2)s1 | -26 | i | 0 | -0.08 | 2 | i
COc1cc(NC(=S)NCCN2CCOCC2)cc(OC)c1 | -15 | i | -1 | -0.67 | 5 | +
CCOC(=O)N1CCN(C(=O)CSc2nnc(-c3ccc(C)c(C)c3)o2)CC1 | -25 | i | . | 0.01 | 2 | i
CCOC(=O)c1ccccc1Nc1cn(C(C)=O)c2ccccc12 | -2 | i | . | . | 3 | +
O=C(Nc1ccc(S(=O)(=O)N2CCOCC2)cc1)c1ccc(=O)[nH]c1 | -15 | i | -2 | -0.42 | . | .
Cc1ccccc1-c1nnc(-c2ccc(Cl)cc2)o1 | -9 | i | . | 3.5* | 1 | i
CCC(=O)N(Cc1ccco1)c1nc(-c2ccc(OC)cc2)cs1 | -17 | i | -1 | . | 3 | i
Cc1ccc(C(=O)c2cc3c(cc2[N+](=O)[O-])OCCO3)cc1 | -25 | i | -1 | -2.5 | 2 | i
FC(F)(F)c1cc(-c2ccco2)nc(NCc2cccnc2)n1 | -25 | . | 61* | -0.6 | 6 | i
CCN(CC)CCNC(=O)c1c(C)n(-c2ccccc2)c2cc(Br)c(OC)cc12 | -13 | i | 0 | 0.25 | 3 | +
CCCC(=O)N1CCN(c2ccc(NC(=O)c3ccc([N+](=O)[O-])o3)cc2Cl)CC1 | -2 | i | -2 | 0.26 | 4 | +
S=C(NCC1CCCO1)N1CCN(c2nc(-c3ccc(Cl)cc3)cs2)CC1 (centres undefined) | -17 | i | 2 | . | 2 | i
O=C(c1nn2c(C(F)(F)F)cc(-c3cccs3)nc2c1Br)N1CCCc2ccccc21 | -4 | i | . | -0.05 | 6 | i
CCOC(=O)c1sc2nc(C)nc(SCC(=O)N(CC)C3CCS(=O)(=O)C3)c2c1C (centres undefined) | -20 | i | -1 | -0.15 | 3 | i
CC(C)c1ccc(CN(C(=O)/C=C/c2ccco2)C2CCS(=O)(=O)C2)cc1 (centres undefined) | -10 | i | 0 | 0.21 | . | .
NCCCN1CCOCC1 | -12 | i | . | . | 3 | i
Cc1nn(C)c(C)c1CN(C)C(=O)CCCC(=O)O | 25* | i | -2 | . | 4 | i
SMILES | Furin inh | HSV augment | bCat nuc transl | Ins promoter up | MT stabilize HCS | Autophagy HCS
Cc1cccc(-c2c3c(=O)n(C)c(=O)n(C)c3c3nnc4ccccc4n23)c1 | 10 | . | . | . | 2 | +
COc1ccc(CN(C)c2ncnc(N)n2)cc1 | -6 | i | . | -0.26 | 1 | i
CC(=O)Nc1ccc(NC(=O)C2CCCN(c3ncccn3)C2)cc1 (centres undefined) | -21 | i | 4 | -0.06 | 2 | i
O=C(NCc1cccnc1)/C(=C/c1ccc(-c2cccc(Cl)c2)o1)S(=O)(=O)c1ccccc1 | -9 | i | 55* | 0.31 | 26* | i
O=C(NCc1cccnc1)/C(=C\c1ccc(-c2cccc(Cl)c2)o1)S(=O)(=O)c1ccccc1 | -17 | i | 17 | -0.16 | 52* | i
CCOc1ccc(-c2nc(N)ncc2Oc2cccc(OC)c2)c(O)c1 | -13 | i | . | 0.03 | 8.2* | i
CCOc1cccc2cc(-c3csc(NC(=O)CCC(=O)N4CCC(C)CC4)n3)c(=O)oc12 | -13 | i | . | -0.37 | 6 | +
CCSC1=C(C#N)C(c2ccccc2OC)CC(=O)N1 (centres undefined) | -3 | i | -1 | 0.89 | 3 | i
